The source of these data is ChEMBL document CHEMBL3352384, “Synthesis and biological activity of new salicylanilide N,N-disubstituted carbamates and thiocarbamates” (Bioorg Med Chem, 2014).

Values after ≈ are worked out from the molar mass of the structure shown.

Data set [1] concerns Staphylococcus aureus. Put plainly: Antimicrobial activity against methicillin-resistant Staphylococcus aureus H 5996/08 after 24 hrs by microdilution method. Type of data set: functional. As to conditions: H 5996/08, 24 h. The method in brief:
(§1)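 Mueller-Hinton broth microdilution; compounds dissolved in DMSO, final concentrations 500 to 0.49 µM. […] Benzylpenicillin and bacitracin as comparators. Each determination done twice.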

The test system of data set [2] is Staphylococcus aureus. Put plainly: Antimicrobial activity against Staphylococcus aureus CCM 4516/08 after 48 hrs by microdilution method. In kind it is functional. To be noted: CCM 4516/08, 48 h. The method in brief: as §1
Data set [3] has as its system Enterococcus sp. Put plainly: Antimicrobial activity against Enterococcus sp. J 14365/08 after 48 hrs by microdilution method. In kind it is functional. To be noted: J 14365/08, 48 h. The method in brief:
(§2)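 Broth microdilution in Mueller-Hinton broth, compounds dissolved in DMSO, final concentrations 500 to 0.49 µM. Benzylpenicillin and bacitracin were run as comparators. MIC was taken as 95% (IC95) or greater growth reduction versus control. Each determination was done twice.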

Data set [4] concerns Staphylococcus aureus. Nature of the data set: Antimicrobial activity against Staphylococcus aureus CCM 4516/08 after 24 hrs by microdilution method. Type of data set: functional. To be noted: CCM 4516/08, 24 h. In outline: as §1
The next data set relates to HepG2. Put plainly: Cytotoxicity against human HepG2 cells assessed as reduction in cell viability after 24 hrs by MTS assay. To be noted: HepG2, 24 h. In kind it is cell-based. The method in brief:
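HepG2 hepatocellular carcinoma cells (passage 3–4) were grown in Eagle's MEM with 10% FBS, 1% L-glutamine and non-essential amino acids. Compounds were added from DMSO at eight concentrations in triplicate, with 10% DMSO as the 0% viability control. Viability was read by tetrazolium salt reduction (CellTiter 96 AQueous One). IC50 is the concentration reducing viability to 50% of control.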

Data set [5] is described as follows: Selectivity index, ratio of IC50 for human HepG2 cells to MIC for methicillin-resistant Staphylococcus aureus H 5996/08. In outline: (§3)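 Selectivity index = HepG2 IC50 / MIC. HepG2 cells (passage 3–4) grown in Eagle's MEM with 10% FBS, L-glutamine and non-essential amino acids. Compounds added from DMSO, eight concentrations in triplicate, tetrazolium-reduction colorimetric read-out. IC50 is the concentration reducing viability to 50% of control; 10% DMSO as 0% viability.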

The test system of data set [6] is Staphylococcus epidermidis. Put plainly: Antimicrobial activity against Staphylococcus epidermidis H 6966/08 after 48 hrs by microdilution method. In kind it is functional. As to conditions: H 6966/08, 48 h. The method in brief:
as §2

In data set [7] the test system is Staphylococcus epidermidis. Nature of the data set: Antimicrobial activity against Staphylococcus epidermidis H 6966/08 after 24 hrs by microdilution method. Type of data set: functional. As to conditions: H 6966/08, 24 h. In outline:
as §2

Data set [8] concerns Staphylococcus aureus. Put plainly: Antimicrobial activity against methicillin-resistant Staphylococcus aureus H 5996/08 after 48 hrs by microdilution method. In kind it is functional. As to conditions: H 5996/08, 48 h. In outline: as §1
Data set [9] concerns Enterococcus sp. Put plainly: Antimicrobial activity against Enterococcus sp. J 14365/08 after 24 hrs by microdilution method. Type of data set: functional. As to conditions: J 14365/08, 24 h. In outline:
as §2

The test system of data set [10] is Trichophyton mentagrophytes. Put plainly: Antimicrobial activity against Trichophyton mentagrophytes 445 after 72 hrs by microdilution method. As to conditions: Trichophyton mentagrophytes, 445, 72 h. Type of data set: functional. In outline:
(§4)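 Broth microdilution in RPMI 1640 with glutamine, with fluconazole and amphotericin B as references. For filamentous fungi, MIC is expressed as the IC50, i.e. the concentration giving 50% growth reduction versus control. Each determination was done twice.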

Data set [11] can be described thus: Selectivity index, ratio of IC50 for human HepG2 cells to MIC for Trichophyton mentagrophytes 445.
The subject of data set [12] is Trichophyton mentagrophytes. Nature of the data set: Antimicrobial activity against Trichophyton mentagrophytes 445 after 120 hrs by microdilution method. Type of data set: functional. To be noted: Trichophyton mentagrophytes, 445, 120 h. The method in brief:
as §4

Data set [13] deals with Mycobacterium tuberculosis. Put plainly: Antimycobacterial activity against Mycobacterium tuberculosis H37Rv 331/88 assessed as complete growth inhibition after 14 days. In kind it is functional. As to conditions: H37Rv 331/88, 336 h. The method in brief: (§5)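 M. tuberculosis 331/88 (H37Rv) inoculum diluted 10-3, M. avium 330/88 diluted 10-5. MIC is the lowest concentration giving complete growth inhibition. Isoniazid and p-aminosalicylic acid as references. Quadruplicate, repeated twice.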

The nature of data set [14]: Inhibition of Mycobacterium tuberculosis H37Rv isocitrate lyase assessed as glyoxylate phenyl hydrazone formation at 10 uM.
Data set [15] relates to Mycobacterium kansasii. Nature of the data set: Antimycobacterial activity against Mycobacterium kansasii 235/80 assessed as complete growth inhibition after 7 days. As to conditions: 235/80, 168 h. In kind it is functional. The method in brief:
(§6)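 Dilutions of M. kansasii inoculum were 10-4 for strain 235/80 and 10-5 for clinical isolate 6509/96. MIC was the lowest concentration giving complete growth inhibition, run in quadruplicate and repeated twice.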

The test system of data set [16] is Mycobacterium avium. Nature of the data set: Antimycobacterial activity against Isoniazid, rifampicin, ofloxacin and ethambutol-resistant Mycobacterium avium 330/88 assessed as complete growth inhibition after 21 days. As to conditions: 330/88, 504 h. In kind it is functional. The method in brief: as §5
Data set [17] in a line: Selectivity index, ratio of IC50 for human HepG2 cells to MIC for atypical mycobacteria. In outline: as §3
Data set [18] relates to Mycobacterium kansasii. Put plainly: Antimycobacterial activity against clinical isolate Mycobacterium kansasii 6509/96 assessed as complete growth inhibition after 7 days. In kind it is functional. As to conditions: 6509/96, 168 h. In outline:
as §6

Data set [19] concerns Mycobacterium kansasii. Nature of the data set: Antimycobacterial activity against Mycobacterium kansasii 235/80 assessed as complete growth inhibition after 14 days. In kind it is functional. To be noted: 235/80, 336 h. In outline:
as §6

The test system of data set [20] is Mycobacterium kansasii. Put plainly: Antimycobacterial activity against clinical isolate Mycobacterium kansasii 6509/96 assessed as complete growth inhibition after 14 days. Type of data set: functional. As to conditions: 6509/96, 336 h. The method in brief:
as §6

Data set [21] is described as follows: Selectivity index, ratio of IC50 for human HepG2 cells to MIC for Mycobacterium tuberculosis H37Rv. In kind it is toxicity, cell-based. As to conditions: read-out: Selectivity Index. The method in brief:
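Selectivity index = HepG2 IC50 / MIC. HepG2 cells (passage 3–4) grown in Eagle's MEM with 10% FBS, L-glutamine and non-essential amino acids. Compounds added from DMSO, eight concentrations in triplicate, tetrazolium-reduction colorimetric read-out.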

The test system of data set [22] is Mycobacterium tuberculosis. Put plainly: Antimycobacterial activity against Mycobacterium tuberculosis H37Rv 331/88 assessed as complete growth inhibition after 21 days. Type of data set: functional. To be noted: H37Rv 331/88, 504 h. The method in brief: as §5
Data set [23] concerns Mycobacterium kansasii. Put plainly: Antimycobacterial activity against clinical isolate Mycobacterium kansasii 6509/96 assessed as complete growth inhibition after 21 days. In kind it is functional. To be noted: 6509/96, 504 h. In outline:
as §6

Data set [24] has as its system Mycobacterium kansasii. Put plainly: Antimycobacterial activity against Mycobacterium kansasii 235/80 assessed as complete growth inhibition after 21 days. Type of data set: functional. To be noted: 235/80, 504 h. The method in brief: as §6
The test system of data set [25] is Mycobacterium avium. Put plainly: Antimycobacterial activity against Isoniazid, rifampicin, ofloxacin and ethambutol-resistant Mycobacterium avium 330/88 assessed as complete growth inhibition after 14 days. Type of data set: functional. As to conditions: 330/88, 336 h. In outline: as §5

As for `CC1(C)S[C@@H]2[C@H](NC(=O)Cc3ccccc3)C(=O)N2[C@H]1C(=O)O` [PENICILLIN G], the MIC in the data set with Staphylococcus aureus [1] was 62.5 µM (≈ 20.9 µg/mL); against Staphylococcus aureus [2], 0.98 µM (≈ 0.328 µg/mL); in the data set on Enterococcus sp. [3], 15.6 µM (≈ 5.22 µg/mL); in the data set on Staphylococcus aureus [4], 0.98 µM (≈ 0.328 µg/mL); in [6] it was 250 µM (≈ 83.6 µg/mL); in data set [7] it was 250 µM (≈ 83.6 µg/mL). For the same compound, the MIC was 125 µM (≈ 41.8 µg/mL) against Staphylococcus aureus [8] and 7.81 µM (≈ 2.61 µg/mL) in the data set with Enterococcus sp. [9]. Besides, in the data set on HepG2, the IC50 is greater than 10000 µM. The “Selectivity Index” value in data set [5] was greater than 10.2.

Consider `OC(Cn1cncn1)(Cn1cncn1)c1ccc(F)cc1F` [FLUCONAZOLE], for which the MIC amounted to 7.81 µM (≈ 2.39 µg/mL) in data set [10] and 125 µM (≈ 38.3 µg/mL) in data set [12]. Besides, the IC50 with HepG2 was greater than 300 µM. The “Selectivity Index” value in data set [11] is greater than 2.4.

With `O=C(Nc1ccc(F)cc1)c1cc(Cl)ccc1O`, the MIC in data set [13] was found to be 8 µM (≈ 2.13 µg/mL); with Mycobacterium kansasii [15], 8 µM (≈ 2.13 µg/mL); in the data set on Mycobacterium avium [16], 32 µM (≈ 8.5 µg/mL); in the data set with Mycobacterium kansasii [18], 8 µM (≈ 2.13 µg/mL); in the data set with Mycobacterium kansasii [19], 16 µM (≈ 4.25 µg/mL); with Mycobacterium kansasii [20], 16 µM (≈ 4.25 µg/mL). For the same compound, the MIC in [22] amounted to 8 µM (≈ 2.13 µg/mL); in the data set with Mycobacterium kansasii [23], 16 µM (≈ 4.25 µg/mL); in the data set with Mycobacterium kansasii [24] it was 16 µM (≈ 4.25 µg/mL); in the data set on Mycobacterium avium [25], 16 µM (≈ 4.25 µg/mL). The IC50 in the data set with HepG2 stood at 26.1 µM. For the same compound, the inhibition in data set [14] came out at 14%. In addition, the “Selectivity Index” value in [11] is 3.3; in [17], 0.8. Further, in data set [21], the selectivity ratio was 3.3.

For the compound `CN(C)C(=S)Oc1ccc(Cl)cc1C(=O)Nc1ccc(Br)cc1`, the MIC is 0.49 µM (≈ 0.203 µg/mL) in the data set on Staphylococcus aureus [1]; 8 µM (≈ 3.31 µg/mL) in data set [13]; 0.49 µM (≈ 0.203 µg/mL) with Staphylococcus aureus [2]; 1.95 µM (≈ 0.807 µg/mL) in data set [10]; greater than 500 µM against Enterococcus sp. [3]; 0.49 µM (≈ 0.203 µg/mL) against Staphylococcus aureus [4]. Moreover, the MIC in the data set on Mycobacterium kansasii [15] amounted to 16 µM (≈ 6.62 µg/mL); in the data set on Mycobacterium avium [16], 16 µM (≈ 6.62 µg/mL); in the data set on Mycobacterium kansasii [18] it was 16 µM (≈ 6.62 µg/mL); in the data set with Mycobacterium kansasii [19], 16 µM (≈ 6.62 µg/mL); with Mycobacterium kansasii [20], 32 µM (≈ 13.2 µg/mL); in data set [6], 0.49 µM (≈ 0.203 µg/mL). For the same compound, the MIC in data set [7] was 0.49 µM (≈ 0.203 µg/mL); in data set [22], 8 µM (≈ 3.31 µg/mL); in data set [12], 1.95 µM (≈ 0.807 µg/mL); with Staphylococcus aureus [8] it was 0.49 µM (≈ 0.203 µg/mL); against Enterococcus sp. [9], greater than 500 µM; in the data set with Mycobacterium kansasii [23] it was 32 µM (≈ 13.2 µg/mL). In addition, the MIC in the data set on Mycobacterium kansasii [24] and in the data set with Mycobacterium avium [25] was 16 µM (≈ 6.62 µg/mL) throughout. In the data set on HepG2, the IC50 came out at 85.6 µM. Moreover, the “Selectivity Index” value is on record as 174.8 in data set [5], 843.9 in [11] and 2.7 in data set [17]. In data set [14], the inhibition stood at 11%. The selectivity ratio in data set [21] came out at 10.7.

In the case of `O=C(Nc1ccc(Cl)cc1)c1cc(Cl)ccc1O`, the MIC in data set [13] is 4 µM (≈ 1.13 µg/mL); with Mycobacterium kansasii [15], 4 µM (≈ 1.13 µg/mL); with Mycobacterium avium [16], 16 µM (≈ 4.51 µg/mL); in the data set on Mycobacterium kansasii [18] it was 4 µM (≈ 1.13 µg/mL); with Mycobacterium kansasii [19], 8 µM (≈ 2.26 µg/mL); with Mycobacterium kansasii [20], 8 µM (≈ 2.26 µg/mL). The MIC turned out to be 4 µM (≈ 1.13 µg/mL) in data set [22], 8 µM (≈ 2.26 µg/mL) with Mycobacterium kansasii [23], 8 µM (≈ 2.26 µg/mL) with Mycobacterium kansasii [24] and 8 µM (≈ 2.26 µg/mL) in the data set on Mycobacterium avium [25]. The IC50 in the data set on HepG2 was 21.7 µM. For the same compound, the inhibition in data set [14] was 13%. Further, the “Selectivity Index” value is 11.1 in data set [11] and 1.4 in [17]. For the same compound, the selectivity ratio in data set [21] was 5.4.
